# PKA-R2B act = activators of PKA-R2B holoenzyme, primary screen, biochemical, fluorescence polarization, Cy5-IP20, human. activation, % at 11.4 µM. 340,000 compounds, 0.079% hits. cAMP-dependent protein kinase catalytic subunit beta (Homo sapiens) + cAMP-dependent …. PKA-R2B holoenzyme dissociation; R2B truncated from residue 108, S112A mutant; 0% DMSO only, 100% 113 µM cGMP;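 active = activation above a cutoff set at the mean over all compounds plus 3 SD, cut at about 18% in these data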;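 note: higher means more holoenzyme dissociation and a rise in polarization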
# NR2E3 ag-1 = NR2E3 agonists in two-hybrid cells, primary screen, cell-based, luminescence, CHO-S, Gal4-NCOR/VP16-NR2E3; luciferase; Photoreceptor-specific nuclear receptor (Homo sapiens), Q9Y5X4; inhibition of corepressor binding, % at 3.98 µM; 360,000 compounds, 0.35% hits; AID 602229, 2012;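 active = inhibition above the mean of all tested compounds plus 3 SD, cut at about 70% in these data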;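 note: 0% = DMSO with NR2E3 transfected cells and 100% = cells lacking NR2E3 construct; higher means lower luciferase signal from less NR2E3 corepressor binding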
# PG9 binder = binders of HIV-1 gp120 antibody PG9, primary screen, biochemical, TR-FRET; HIV-1 gp120 / PG9 antibody interaction; TR-FRET gp120-PG9 antibody binding; inhibition, % at 6.7 µM; 360,000 compounds, 0.43% hits; AID 624416, 2012; in the data active = inhibition above about 8.5%
# PKA-R1A activ = activators of PKA-R1A holoenzyme, primary screen, biochemical, fluorescence polarization, Cy5-IP20, bovine R1A, mouse PKAc | PKA-R1A dissociation; scaled: DMSO 0%, 113 µM cGMP 100% | activation, % at 11.4 µM | 340,000 compounds, 0.083% hits | AID 504707, 2011;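 active = percent activation above the mean of all tested compounds plus 3 SD, cut at about 19% in these data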;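 note: higher means more PKAc released from R1A so a rise in polarization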
# NR2E3 ag-2 = inhibitors of NR2E3-RetCOR corepressor binding, primary screen, NR2E3 agonist project, biochemical, TR-FRET, GST-NR2E3, biotin-RetCOR. Photoreceptor-specific nuclear receptor (Homo sapiens), Q9Y5X4. 1536-well. inhibition of corepressor binding, % at 4.78 µM. 320,000 compounds, 0.12% hits;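 active = percent inhibition above the cutoff of mean plus 3 SD of all tested compounds, set per screening campaign, cut at about 20% in these data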;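 note: 0% = DMSO wells and 100% = biotin wells as full block of FRET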
#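 Assay system: NR2E3–RetCOR corepressor complex. Quantity: 1.35 nM GST-NR2E3. Buffer or medium: pH 7.5 Tris-based buffer. Reagent: biotinylated RetCOR corepressor at 7 nM final. Schedule: 5 h at 4 °C. Detection: TR-FRET, emission read at 617 and 671 nm. Replicates: one well per compound, singlicate testing.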
# NR1D1 modulator = modulators of Rev-erb alpha DNA binding, primary screen, biochemical, FITC-DNA, fluorescence polarization, uHTS; Nuclear receptor subfamily 1 group D member 1 (Homo sapiens), P20393; Rev-erbα–FITC-DNA binding, 90 min; 370,000 compounds, 0.79% hits; activity, % at 10 µM; AID 1259318, 2017;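 active = activity above about 14%, limit read from the data; passing the limit was not always enough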;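 note: 0% = DMSO wells with 35 nM protein and 100% = DMSO wells with 750 nM protein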
# Target sequence (P20393 whole entry, looked up): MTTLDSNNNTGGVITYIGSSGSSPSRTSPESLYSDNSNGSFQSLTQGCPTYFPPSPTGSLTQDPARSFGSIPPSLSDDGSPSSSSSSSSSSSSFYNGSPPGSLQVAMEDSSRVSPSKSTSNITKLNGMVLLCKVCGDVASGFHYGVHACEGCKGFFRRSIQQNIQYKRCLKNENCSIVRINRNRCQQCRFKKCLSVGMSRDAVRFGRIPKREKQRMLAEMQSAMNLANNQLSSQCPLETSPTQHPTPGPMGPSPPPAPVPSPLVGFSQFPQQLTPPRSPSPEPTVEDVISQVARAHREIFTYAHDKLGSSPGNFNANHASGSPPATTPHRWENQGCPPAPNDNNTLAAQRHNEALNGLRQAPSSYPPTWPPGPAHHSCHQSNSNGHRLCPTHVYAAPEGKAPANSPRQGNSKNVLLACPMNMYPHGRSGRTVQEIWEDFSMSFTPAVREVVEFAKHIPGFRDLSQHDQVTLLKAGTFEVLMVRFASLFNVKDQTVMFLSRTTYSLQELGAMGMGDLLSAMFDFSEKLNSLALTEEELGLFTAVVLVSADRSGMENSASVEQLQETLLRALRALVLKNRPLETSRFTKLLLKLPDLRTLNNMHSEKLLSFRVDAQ
# NR2E3 ag confirm = NR2E3 agonist confirmation in cells, cell-based, luminescence, CHO-S two-hybrid. 2,300 compounds, 51% hits. inhibition, % at 3.98 µM. CHO-S mammalian two-hybrid NR2E3-NCOR, luciferase luminescence. shares compounds with NR2E3 ag-1. AID 624378, 2012;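 active = average inhibition above a cutoff equal to the mean inhibition of all tested compounds plus one SD, cut at about 70% in these data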;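 note: 0% = DMSO in NR2E3 cells and 100% = DMSO in cells lacking NR2E3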
# GAL4-VP16 luc = GAL4-VP16 reporter modulators, confirmation, counter-screen for NR2E3 agonist project, cell-based, luminescence, CHO-S, high throughput | shares compounds with NR2E3 ag-1 | CHO-S GAL4-VP16 luciferase reporter | inhibition, % at 3.98 µM | 2,300 compounds, 29% hits | AID 624379, 2012;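 active = mean inhibition above a cutoff equal to the average over all tested compounds plus one standard deviation, cut at about 70% in these data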;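 note: luciferase from a UAS reporter driven by GAL4-VP16 transactivation; 0% = DMSO with VP16-transfected cells and 100% = DMSO with cells lacking VP16; higher means less reporter light so more repression of VP16 activity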
# Numbers without * were called inactive; · = no result given. Only some compounds are listed: those with a hit (about 1.6% of all), similar ones and a draw of the others.
SMILES,PKA-R2B act,NR2E3 ag-1,PG9 binder,PKA-R1A activ,NR2E3 ag-2,NR1D1 modulator,NR2E3 ag confirm,GAL4-VP16 luc
CCOc1ccccc1CNc1ncnc2ccc(-c3c(C)noc3C)cc12,-8.0,82.0*,-0.4,-8.9,0.7,4.0,81.1*,66.0
Cc1nnsc1C(=O)NC1CCCc2c1cnn2-c1ccccc1F (configuration not stated),7.3,82.8*,-1.6,-11.5,4.0,-8.1,86.0*,69.1
CC(C)(C)c1ccc(C(=O)N2CCC2(C)C(=O)Nc2cccc(C#N)c2)cc1 (configuration not stated),·,51.9,1.0,·,·,-0.4,4.1,33.0
CN(C)c1nc2c(N)ncnc2n1C1OC(CO)C(O)C1O (configuration not stated),-11.2,-15.7,0.8,-2.4,·,6.1,·,·
O=C(NC1CCCCN(Cc2ccc(Cl)cc2)C1=O)c1cccc(F)c1 (configuration not stated),·,·,·,·,·,3.5,·,·
Cc1ccccc1Nc1c(-c2cccnc2)nc2ccccn12,-5.7,27.4,0.3,5.4,3.8,0.0,·,·
Cn1nnnc1Sc1ncnc2scc(-c3ccccc3Cl)c12,-4.7,66.4,-0.7,0.5,1.1,9.3,34.2,52.0
Cc1ccc([C@H]2C(C(=O)O)=CC[C@@H](c3cccc(Cl)c3)N2S(=O)(=O)c2ccc(C)cc2)cc1,0.8,-8.5,0.3,7.0,·,3.0,·,·
CCn1c(=O)n2n(c1=O)[C@]1(C=C(C)C2)CN(Cc2ccc(OC)cc2OC)C(NC(=O)c2ccccc2)=N1,·,·,·,·,·,10.1,·,·
Cn1c(N)c(C(=O)COC(=O)C2(c3ccc(F)cc3)CCCC2)c(=O)n(C)c1=O,12.5,-4.8,-0.1,8.2,3.3,-4.2,·,·
CCCCNC(=O)O[C@H]1CC[C@@]23CCCN2C(=O)CCC[C@H]3C1,·,·,·,·,·,-0.9,·,·
CCN(CC)CCNC(=O)C(=O)Nc1cc2c3c(c1)CCC(=O)N3CCC2,5.3,75.1*,-1.1,-3.6,-0.1,0.9,-8.7,-14.1
COc1ccc(S(=O)(=O)N/N=C\c2ccc3c(c2)OCO3)c(OC)c1,0.6,55.4,-1.3,-5.2,·,-6.1,14.7,52.2
C=CCN1[C@@H](Cc2ccccc2)COc2cccc(N3CCCC3)c2S1(=O)=O,·,·,·,·,·,0.9,·,·
O=C(NCc1cccnc1)c1ccc(-c2ccc(F)c(F)c2)c2ccoc12,·,76.3*,-0.9,·,·,2.0,95.7*,75.9*
COc1ccc(CCNC(=O)c2cc3ccc(Cl)cc3nc2N)cc1,·,89.9*,·,·,·,·,90.1*,77.5*
Nc1ncc(Br)cc1S(=O)(=O)Nc1cc(C(F)(F)F)cc(C(F)(F)F)c1,-12.6,108.6*,1.1,-16.3,-0.1,-3.4,100.6*,89.9*
COC(=O)C1=C(C)N(Cc2ccc(C(F)(F)F)cc2)C(=NCc2ccccc2)NC1c1ccc(C(F)(F)F)cc1 (configuration not stated),·,·,-0.2,·,·,-4.1,·,·
Nc1nc(N)nc(-c2cc(O)ccc2O)n1,4.5,76.4*,-2.1,-13.3,-1.1,-0.6,84.8*,55.5
CC(C)C[C@@H]1COc2cc(Br)ccc2S(=O)(=O)N1Cc1cn(Cc2ccc(Br)cc2)nn1,·,·,·,·,·,2.9,·,·
COc1ccc(/C(C)=N/NC(=S)NCCc2ccccc2)c(O)c1,-7.2,48.5,-1.4,-14.6,2.2,2.0,-17.7,-1.2
CC(C)CNC(=S)N1CCC(c2nc(-c3ccc(F)cc3)no2)CC1,-6.2,67.0,-0.1,-3.0,0.1,0.9,88.4*,66.8
Cc1cccc(-c2cccc3c4c([nH]c23)[C@@H]2C[C@H](N(C)C(=O)Nc3ccccc3)[C@H]([C@H](C)O)CN2CC4)c1,·,·,·,·,·,0.4,·,·
